MC4R ag barr = agonists of human melanocortin 4 receptor (MC4R) beta-arrestin. U2OS MC4R beta-arrestin complementation, luminescence; percent of melanotan II response, DMSO zero. activation, % at 8.9 µM. 360,000 compounds, 0.98% hits. AID 540308;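 active means activation above a per-plate cutoff, the mean activation of sample wells on that plate plus 3 SD, cut at about 8% in these data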
NOD2-RIPK2 inh = blocks binding of human NOD2 to RIPK2; O43353; CHO BLA complementation NOD2-RIPK2, CCF4 ratio; inhibition, % at 4.98 µM; 360,000 compounds, 0.38% hits; in the data active means inhibition above about 21%;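 further: 0% = vehicle only and 100% = reference blocker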
MC4R antag cAMP = human MC4R antagonism in cAMP assay; AID 540295; P32245; 360,000 compounds, 0.48% hits; inhibition, % at 6.5 µM; MC4R-expressing cells, MTII-stimulated cAMP, LANCE TR-FRET;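 active means inhibition above its plate's cutoff, the mean of tested wells on that plate plus 3 SD, cut at about 29% in these data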;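 further: 0% = Melanotan II alone and 100% = Melanotan II plus saturating MCL0020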
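Assay system: human MC4R-expressing U2OS cells; reagent: Melanotan II stimulation of cells; dosing: 6.5 µM single dose; timing: compound 30 min, challenge 1 h, detection 1 h; signal: TR-FRET cAMP assay; replicates: one well per compound, no replicates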
TLR9-MyD88 block = inhibitors of human TLR9-MyD88 binding. Q9NR96+Q99836. CHO BLA complementation TLR9-MyD88, CCF4 FRET ratio. inhibition, % at 4.98 µM. AID 504734. 340,000 compounds, 0.21% hits;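 active means inhibition above the mean over all tested compounds plus 3 SD, cut at about 21% in these data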;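 further: 0% = DMSO only wells and 100% = clavulanate BLA inhibitor control wells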
TLR4-MyD88 BLA = blocks binding of human TLR4 to MyD88; 200,000 compounds, 0.18% hits; O00206+Q99836; inhibition, % at 8.4 µM; HeLa CL3-4 TLR4/MyD88 BLA complementation, FRET ratio; AID 861; in the data active means inhibition above about 25%;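 further: 0% = vehicle and 100% = reference inhibitor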
MC4R barr ag = human MC4R beta-arrestin agonism confirmation | shares compounds with MC4R ag barr | U2OS MC4R beta-arrestin recruitment, luminescence; scaled DMSO 0%, Melanotan II 100% | activation, % at 8.9 µM | 2,400 compounds, 31% hits | AID 602192;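 active means mean activation across replicates above the hit cutoff set in the earlier primary screen, cut at about 8% in these data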
MOR DOR agonist = activates mu-delta opioid heterodimer, MC4R agonist counter-screen; activation, % at 9.2 µM; shares compounds with MC4R ag barr; U2OS PathHunter beta-arrestin, beta-gal luminescence; percent of deltorphin B response, DMSO zero; 2,400 compounds, 5.8% hits;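 active means mean activation across replicates exceeds the hit threshold derived in the earlier primary screen, cut at about 18% in these data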;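 further: 100% = deltorphin B at 0.9 µM final and 0% = DMSO alone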
Target sequence (P35372 whole entry, looked up): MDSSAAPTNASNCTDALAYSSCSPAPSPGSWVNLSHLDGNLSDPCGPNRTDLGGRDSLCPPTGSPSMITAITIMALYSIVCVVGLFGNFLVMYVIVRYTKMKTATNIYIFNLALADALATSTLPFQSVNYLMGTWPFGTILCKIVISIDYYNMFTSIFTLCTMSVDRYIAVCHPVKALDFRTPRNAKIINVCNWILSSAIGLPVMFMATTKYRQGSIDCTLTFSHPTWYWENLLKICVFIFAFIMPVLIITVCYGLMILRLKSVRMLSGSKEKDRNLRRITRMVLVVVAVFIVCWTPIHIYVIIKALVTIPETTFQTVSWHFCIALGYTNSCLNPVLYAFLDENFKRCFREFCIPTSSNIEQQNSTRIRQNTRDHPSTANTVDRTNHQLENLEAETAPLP
Target sequence (P41143 whole entry, looked up): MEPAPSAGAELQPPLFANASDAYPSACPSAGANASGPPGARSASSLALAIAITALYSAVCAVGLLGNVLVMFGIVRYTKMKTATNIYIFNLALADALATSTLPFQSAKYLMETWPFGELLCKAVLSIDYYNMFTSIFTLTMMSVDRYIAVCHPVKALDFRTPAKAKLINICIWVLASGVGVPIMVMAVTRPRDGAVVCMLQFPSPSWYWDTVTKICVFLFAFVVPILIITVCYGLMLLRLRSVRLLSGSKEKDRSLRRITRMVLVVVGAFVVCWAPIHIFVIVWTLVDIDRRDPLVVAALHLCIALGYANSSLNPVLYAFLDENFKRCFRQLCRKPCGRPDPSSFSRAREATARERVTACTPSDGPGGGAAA
Numbers without * were called inactive; x = no result given. An excerpt weighted towards active compounds, which were near 1.8% of everything screened.

SMILES	MC4R ag barr	NOD2-RIPK2 inh	MC4R antag cAMP	TLR9-MyD88 block	TLR4-MyD88 BLA	MC4R barr ag	MOR DOR agonist
COc1ccc2c(C)nc(Nc3nc(-c4ccccc4)cc(=O)[nH]3)nc2c1	26*	5	-17	-12	x	8.4*	3
C/C(=N/NS(C)(=O)=O)c1ccc2ccccc2c1	0	-2	1	-10	-1	x	x
O=C(COc1ccc2ccc(=O)oc2c1)Nc1ccc(CCO)cc1	-2	-2	-2	-12	x	x	x
Cc1cc(-n2c(C)cc(C(=O)CSc3nnnn3-c3ccc(Cl)cc3)c2C)no1	20*	1	7	-10	-5	2	4
CCOC(=O)c1sc2nc(NC(=O)C(C)(C)C)sc2c1C	10.0*	-4	16	7	-5	0	8
CCC(C)(C)C1CCC2(CC1)NC(=O)N(CC(=O)N1CCN(S(=O)(=O)c3cc(C)ccc3C)CC1)C2=O (centres undefined)	-4	-2	5	2	x	x	x
COc1ccccc1CCNC(=O)C1CCN(c2nnc(C)c3c(C)n(-c4ccc(C)cc4)nc23)CC1	10*	5	13	2	x	3	3
COc1c(C(=O)Nc2ccc(Br)cn2)ccc2ccccc12	12*	-9	-1	5	x	0	4
Cc1cccc(NC(=O)CSc2cc(C(=O)c3nccn3C)c3ccccc3n2)c1	-1	-1	4	-14	-5	x	x
COc1ccc(-c2nn(-c3ccccc3)cc2/C=C2/SC(=S)N(CCC(=O)O)C2=O)cc1	2	-9	5	-3	x	x	x
CCc1nc2c(OCC(=O)c3ccc(Cl)cc3Cl)cccn2c1N(C)C(=O)COc1ccccc1	-1	-1	3	x	x	x	x
Cc1cccc(NC(=O)C2(C)CC3c4ccccc4C2c2ccccc23)c1 (centres undefined)	17*	-5	-2	8	-13	4	8
O=C(NCc1csc(-c2cccs2)n1)Nc1cccc(Cl)c1	9.8*	-2	0	5	x	3	6
O=C(Nc1cccnc1Cl)c1cc2c(s1)-c1ccccc1OC2	4	3	11	-1	x	x	x
O=C(O)CCCCCN1C(=O)/C(=C\c2cn(-c3ccccc3)nc2-c2cccs2)SC1=S	26*	-7	16	2	x	10.0*	3
CCCCCCCCNS(=O)(=O)CCNCc1ccccc1	2	-2	6	8	x	x	x
N/C(=N\c1nc2ccccc2o1)NC(=O)c1ccccc1	14*	0	15	-3	-9	3	5
CCN(CC)S(=O)(=O)c1ccc(C(=O)Nn2cnnc2)cc1	0	3	19	1	x	x	x
CCCC1NC(=O)c2cccnc2-n2c1nc1cc(C)cc(C)c1c2=O (centres undefined)	0	-11	24	10	x	x	x
O=C(COc1ccc2ccc(=O)oc2c1)Nc1ccc(N2CCCCC2)cc1	16*	2	5	-5	x	9.1*	9
CCn1c(SCC(=O)Nc2ccccc2C(=O)OC)nnc1-c1ccc(N)cc1	-3	-2	-2	-1	-9	x	x
Cc1cc(C)nc(SCC(=O)Nc2ncc(Cc3ccc(Cl)c(Cl)c3)s2)n1	21*	6	2	-1	-14	7	2
CCOc1cc(C(=S)N2CCOCC2)ccc1OC(=O)/C=C/c1ccc(OC)c(OC)c1	11*	-6	6	-4	-12	0	2
CN1C(=O)[C@H]2[C@@H](c3ccc(C(F)(F)F)cc3)N[C@]3(CCCN(Cc4ccc(Cl)cc4)C3=O)[C@H]2C1=O	9.7*	11	16	4	x	-3	2
Clc1ccc(-c2nc3nc4ccccc4nc3n2Cc2ccco2)cc1	20*	15	-1	9	2	-2	4
SMILES	MC4R ag barr	NOD2-RIPK2 inh	MC4R antag cAMP	TLR9-MyD88 block	TLR4-MyD88 BLA	MC4R barr ag	MOR DOR agonist
COc1ccc2c(C)nc(Nc3nc(C)cc(=O)[nH]3)nc2c1	x	x	x	x	-11	x	x
O=C(CCN1C(=O)/C(=C\c2ccccc2)SC1=S)NNC(=O)c1cccnc1	21*	-6	1	0	7	5	1
COc1ccccc1CCNC(=O)c1cc(-c2ccncc2)nc2ccc(Br)cc12	18*	-1	7	-2	5	10*	4
Cc1ccc(-c2nc(C=Nc3cccc(C)c3)c(O)o2)cc1	14*	-8	-2	10	4	7	1
Cc1ccc2nc(SCC(=O)c3c[nH]c4ccccc34)[nH]c2c1	12*	6	-2	10	5	5	4
COc1ccc(-c2nc(C#N)c(NCc3ccccc3Cl)o2)cc1OC	13*	-2	-12	-14	6	8	5
COc1ccc(C2c3ccc(O)cc3Oc3ncn4nc(-c5ccccn5)nc4c32)cc1OC (centres undefined)	0	-9	20	0	x	x	x
O=C(CSc1nc2ccccc2[nH]1)c1c[nH]c2ccccc12	0	0	-7	3	9	x	x
CCC(=O)NCc1csc(-c2cccs2)n1	-1	-5	1	4	x	x	x
O=C(O)CN1C(=O)/C(=C\c2ccccc2OCc2ccc(Cl)cc2)SC1=S	-1	-7	-2	6	x	x	x
O=C(c1ccc(Br)cc1)N1CCCc2ccccc21	2	-1	4	2	x	x	x
N#C/C(=C\c1cn(Cc2ccccc2C#N)c2ccccc12)C(=O)NCc1cccs1	x	x	x	x	-6	x	x
C=C(C)c1cccc(C(C)(C)NC(=O)NCc2ccc(OC)c(OC)c2)c1	-1	1	9	-8	-4	x	x
CCSc1nc2sc3c(c2c(=O)n1-c1ccccc1)CCN(C(C)C)C3	-1	-6	3	7	x	x	x
CCCc1cc(C(=O)Nc2cc(OC)ccc2OC)cs1	2	-5	-1	-5	x	x	x
O=C(CC1c2ccccc2Oc2ccccc21)Nc1ccccc1C(F)(F)F	17*	-5	5	-5	-9	4	8
Cc1cccc(CN2CCN(C3CN(Cc4cn(Cc5cccc(Cl)c5)nn4)S(=O)(=O)C3)CC2)c1 (centres undefined)	x	-12	x	x	x	x	x
CCn1c(SCC(=O)Nc2ccc3c(c2)oc2ccccc23)nnc1-c1ccc(N)cc1	15*	8	10	6	-13	16*	19*
COc1ccc(N2C(=O)c3ccc(C(=O)OC(C)C)cc3C2=O)cc1	1	-11	4	6	-6	x	x
O=C(CC1c2ccccc2Oc2ccccc21)Nc1ccccc1F	11*	-5	4	1	-10	5	6
CN(/N=C\c1ccc(O)c(O)c1)c1nc(-c2ccccc2)cc(-c2ccccc2)n1	1	6	7	-3	1	x	x

Compound activity (PubChem)
